The term IC50 denotes the concentration at which inhibition is half-maximal. One may read the Ki as a measure of affinity in units of concentration, obtained from inhibition or displacement.

Consider 42 compounds from ChEMBL document CHEMBL1140106, “Blocking estrogen signaling after the hormone: pyrimidine-core inhibitors of estrogen receptor-coactivator binding” (J Med Chem, 2008).

Series [1] deals with T1, Estrogen receptor (Homo sapiens, UniProt P03372).
T1 sequence (P03372 whole entry): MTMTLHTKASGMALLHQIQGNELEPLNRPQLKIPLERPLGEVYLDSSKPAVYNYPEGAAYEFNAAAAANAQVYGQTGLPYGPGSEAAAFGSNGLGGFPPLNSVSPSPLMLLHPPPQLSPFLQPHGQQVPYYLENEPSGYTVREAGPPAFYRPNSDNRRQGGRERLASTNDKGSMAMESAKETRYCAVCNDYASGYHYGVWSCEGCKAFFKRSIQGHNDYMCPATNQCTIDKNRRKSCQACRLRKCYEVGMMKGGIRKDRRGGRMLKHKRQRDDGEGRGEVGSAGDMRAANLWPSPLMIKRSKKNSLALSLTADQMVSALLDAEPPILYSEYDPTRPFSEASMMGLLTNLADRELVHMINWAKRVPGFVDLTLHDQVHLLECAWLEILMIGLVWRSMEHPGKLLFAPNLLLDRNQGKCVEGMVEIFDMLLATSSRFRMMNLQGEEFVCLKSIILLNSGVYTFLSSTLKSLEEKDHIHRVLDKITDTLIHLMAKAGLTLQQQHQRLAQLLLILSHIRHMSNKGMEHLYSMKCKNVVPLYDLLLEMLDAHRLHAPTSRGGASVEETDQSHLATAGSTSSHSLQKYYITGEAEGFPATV
Put plainly: Antagonist activity at ERalpha in human HEC1 cells assessed as inhibition of estrogen-induced transcriptional activity after 24 hrs by reporter gene assay. Format: functional, cell-based, HEC-1. The method, boiled down:
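HEC-1 cells, which lack endogenous ER, were lipofectin-transfected with full-length ERα vector, 2ERE-luciferase reporter and pCMV β-gal as internal control. After 6 h the medium was changed to 5% charcoal-dextran-treated calf serum with ligands.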
On the technique in general: Reporter assays use an easily measured gene product as a stand-in for the process of interest.

The target of series [2] is T2, Estrogen receptor beta (Homo sapiens, UniProt Q92731). The series is described as follows: Binding affinity to ERbeta assessed as inhibition of fluorescein-labeled nuclear receptor domain of steroid receptor coactivator 3 by TR-FRET assay. (In general: In TR-FRET formats the signal depends on donor and acceptor labels being close together.)
The target in series [3] is T1, Estrogen receptor. The series is described as follows: Binding affinity to ERalpha assessed as inhibition of fluorescein-labeled nuclear receptor domain of steroid receptor coactivator 3 by TR-FRET assay. The method, boiled down:
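Fluorescein-SRC-3-NRD (50 nM) was then added for 1 h at room temperature in the dark. Buffer: 20 mM Tris pH 7.5, 0.01% NP40, 50 mM NaCl. SRC-1 Box II peptide served as positive control.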

In series [4] the target is T2, Estrogen receptor beta. Put plainly: Antagonist activity at ERbeta in human HEC1 cells assessed as inhibition of estrogen-induced transcriptional activity after 24 hrs by reporter gene assay. It is filed as functional, cell-based, HEC-1.
The nature of series [5]: Cytotoxicity against human HEC1 cells assessed as decrease in viable cell count at 20 uM. It is filed as cell-based. The settings on record: hec-1, 20 µM.
In series [6] the target is T1, Estrogen receptor. Put plainly: Binding affinity to ERalpha assessed as inhibition of steroid receptor coactivator interaction in african green monkey COS7 cells by mammalian 2 hybrid assay. Format: cell-based, COS-7.
For series [7], the target named is T1, Estrogen receptor. Put plainly: Binding affinity to ERalpha assessed as inhibition of steroid receptor coactivator 2 interaction by fluorescence polarization assay. (In general: Fluorescence polarisation rises when a labelled molecule tumbles more slowly, as on binding a larger partner.)

Where only a bound is given, the exact number is not on record here.

T2 sequence (Q92731 whole entry, the tested form may be a part): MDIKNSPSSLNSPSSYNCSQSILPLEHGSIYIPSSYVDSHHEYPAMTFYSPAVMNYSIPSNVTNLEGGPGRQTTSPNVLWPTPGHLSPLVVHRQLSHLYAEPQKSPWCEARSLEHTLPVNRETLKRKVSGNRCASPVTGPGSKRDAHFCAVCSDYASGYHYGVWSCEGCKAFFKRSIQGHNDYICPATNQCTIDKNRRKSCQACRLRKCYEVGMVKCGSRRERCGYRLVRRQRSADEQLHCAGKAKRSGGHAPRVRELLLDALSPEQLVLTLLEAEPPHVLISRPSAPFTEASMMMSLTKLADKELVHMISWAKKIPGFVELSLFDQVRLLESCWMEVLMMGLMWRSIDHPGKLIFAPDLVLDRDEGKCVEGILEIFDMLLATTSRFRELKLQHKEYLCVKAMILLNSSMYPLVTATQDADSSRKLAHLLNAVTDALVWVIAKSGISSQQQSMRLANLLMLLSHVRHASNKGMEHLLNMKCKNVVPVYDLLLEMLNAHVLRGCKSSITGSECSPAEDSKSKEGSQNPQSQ

Regarding `CC(C)CCc1cc(NCC(C)C)nc(N(C)CC(C)C)n1`, the IC50 at Estrogen receptor [1] amounted to 0.0097 mM. Moreover, the Ki was greater than 1 mM on Estrogen receptor beta [2] and 0.0072 mM on Estrogen receptor [3].

As to `C(=C\c1cc(NCc2ccccc2)nc(NCc2ccccc2)n1)/c1ccccc1`, the concentration for half-maximal inhibition (IC50) on Estrogen receptor [1] was greater than 1 mM. The Ki on Estrogen receptor beta [2] and on Estrogen receptor [3] was greater than 1 mM in each case.

Turning to `CC(C)CCc1cc(NCc2ccccc2)nc(NCc2cccc3ccccc23)n1`, the IC50 at Estrogen receptor [1] is greater than 1 mM. The Ki at Estrogen receptor beta [2] and at Estrogen receptor [3] was greater than 1 mM throughout.

With `CC(C)CCc1cc(CCC(C)C)nc(NCc2ccccc2)n1`, the IC50 on Estrogen receptor [1] is greater than 1 mM. For the same compound, the Ki at Estrogen receptor beta [2] and on Estrogen receptor [3] was greater than 1 mM throughout.

Regarding `c1ccc(CCc2cc(CCc3ccccc3)nc(NCc3cccc4ccccc34)n2)cc1`, the IC50 at Estrogen receptor [1] is greater than 1 mM. Moreover, the Ki on Estrogen receptor beta [2] and on Estrogen receptor [3] was greater than 1 mM in each case.

With `CC(C)CCc1cc(NCC(C)C)nc(NCC(C)C)n1`, the IC50 at Estrogen receptor beta [4] was greater than 1 mM. Further, the Ki on Estrogen receptor beta [2] was greater than 1 mM.

For the compound `CC(C)CCc1cc(NCC(C)C)nc(OCC(C)C)n1`, the outcome in series [5] was Active. Further, at Estrogen receptor [1], the IC50 worked out at 0.0069 mM. Besides, the Ki on Estrogen receptor beta [2] and on Estrogen receptor [3] was greater than 1 mM throughout.

For `CC(C)CNc1nc(/C=C/c2ccccc2)cc(NCc2ccccc2)n1`, the IC50 on Estrogen receptor [1] is 0.0098 mM. Further, the figures for the Ki at Estrogen receptor beta [2] and on Estrogen receptor [3] were greater than 1 mM and 0.016 mM, respectively.

Consider `c1ccc(CCc2cc(OCc3ccccc3)nc(OCc3ccccc3)n2)cc1`, for which the IC50 on Estrogen receptor [1] is greater than 1 mM. Also, the Ki on Estrogen receptor beta [2] and on Estrogen receptor [3] was greater than 1 mM each time.

As for `CC(C)CNc1cc(NCC(C)C)nc(NCC(C)C)n1`, the outcome in series [5] was Active. Besides, the Ki at Estrogen receptor beta [2] was 0.299 mM.

On to `c1ccc(CCc2cc(NCc3cccc4ccccc34)nc(NCc3ccccc3)n2)cc1`, for which the IC50 on Estrogen receptor [1] is greater than 1 mM. Moreover, the Ki at Estrogen receptor beta [2] and on Estrogen receptor [3] was greater than 1 mM in each case.

Consider `CC(C)CCc1nc(NCc2cccc3ccccc23)cc(NCC(C)C)n1`, for which the IC50 on Estrogen receptor [1] is greater than 1 mM. In addition, the Ki at Estrogen receptor beta [2] and on Estrogen receptor [3] was greater than 1 mM each time.

In the case of `C(=C\c1cc(/C=C/c2ccccc2)nc(NCc2ccccc2)n1)/c1ccccc1`, the IC50 at Estrogen receptor [1] was greater than 1 mM. Moreover, the Ki at Estrogen receptor beta [2] and at Estrogen receptor [3] was greater than 1 mM each time.

Take `CC(C)CSc1cc(SCC(C)C)nc(SCC(C)C)n1`: the IC50 at Estrogen receptor [1] is greater than 1 mM. In addition, on Estrogen receptor beta [2], the Ki was greater than 1 mM.

For the compound `CC(C)CNc1cc(/C=C/c2ccccc2)nc(NCc2ccccc2)n1`, the outcome in series [5] was Active. On Estrogen receptor [1], the IC50 turned out to be 0.012 mM. Further, the Ki at Estrogen receptor beta [2] and on Estrogen receptor [3] was greater than 1 mM each time.

As to `C(=C\c1cc(OCc2ccccc2)nc(OCc2ccccc2)n1)/c1ccccc1`, at Estrogen receptor [1], the IC50 is greater than 1 mM. The inhibition constant Ki on Estrogen receptor beta [2] and on Estrogen receptor [3] was greater than 1 mM in each case.

As to `CC(C)CNc1nc(/C=C/c2ccccc2)cc(/C=C/c2ccccc2)n1`, the IC50 on Estrogen receptor [1] was greater than 1 mM. Further, the Ki at Estrogen receptor beta [2] and at Estrogen receptor [3] was greater than 1 mM each time.

On to `CC(C)CCc1cc(NCc2ccccc2)nc(NCC(C)C)n1`, for which, at Estrogen receptor [1], the IC50 is 0.0058 mM. Further, the Ki at Estrogen receptor beta [2] is greater than 1 mM; at Estrogen receptor [3] it was 0.0058 mM.

Consider `CC(C)CNc1nc(/C=C/c2ccccc2)cc(N(C)CC(C)C)n1`, for which the IC50 at Estrogen receptor [1] is greater than 1 mM. For the same compound, the Ki at Estrogen receptor beta [2] and on Estrogen receptor [3] was greater than 1 mM each time.

In the case of `CC(C)COc1cc(OCC(C)C)nc(OCC(C)C)n1`, the IC50 on Estrogen receptor [1] was greater than 1 mM. Moreover, the Ki on Estrogen receptor beta [2] and at Estrogen receptor [3] was greater than 1 mM each time.

As for `CC(C)CNc1nc(CCc2ccccc2)cc(NCc2ccccc2)n1`, the IC50 on Estrogen receptor [1] was 0.0019 mM. For the same compound, the values for the inhibitory constant (Ki) on Estrogen receptor beta [2] and on Estrogen receptor [3] were greater than 1 mM and 0.0017 mM, respectively.

Turning to `CC(C)CCc1cc(NCc2cccc3ccccc23)nc(NCc2cccc3ccccc23)n1`, at Estrogen receptor [1], the IC50 was greater than 1 mM. Further, the Ki on Estrogen receptor beta [2] and at Estrogen receptor [3] was greater than 1 mM throughout.

In the case of `CC(C)CCc1cc(OCc2ccccc2)nc(OCc2ccccc2)n1`, at Estrogen receptor [1], the IC50 is greater than 1 mM. Besides, the Ki at Estrogen receptor beta [2] and on Estrogen receptor [3] was greater than 1 mM in each case.

`CC(C)CCc1cc(NCc2ccccc2)nc(NCc2ccccc2)n1`: the IC50 on Estrogen receptor [1] came out at 0.0083 mM. Besides, the Ki was greater than 1 mM at Estrogen receptor beta [2] and 0.0041 mM on Estrogen receptor [3].

As for `CC(C)CNc1cc(CCc2cccc3ccccc23)nc(NCC(C)C)n1`, the IC50 on Estrogen receptor [1] was determined as 0.0021 mM. Also, the inhibition constant Ki on Estrogen receptor beta [2] is greater than 1 mM; on Estrogen receptor [3], 0.0025 mM.

As for `c1ccc(CCc2cc(NCc3cccc4ccccc34)nc(NCc3cccc4ccccc34)n2)cc1`, on Estrogen receptor [1], the IC50 is greater than 1 mM. The Ki at Estrogen receptor beta [2] and at Estrogen receptor [3] was greater than 1 mM in each case.

In the case of `CC(C)CNc1cc(CCc2ccccc2)nc(NCC(C)C)n1`, the outcome in series [5] was Active. Also, the results for the IC50 at Estrogen receptor [1] and at Estrogen receptor beta [4] were 0.0021 mM and greater than 1 mM, respectively. Besides, the Ki on Estrogen receptor beta [2] was greater than 1 mM; on Estrogen receptor [3] it was 0.0058 mM.

Regarding `CC(C)CNc1cc(/C=C/c2ccccc2)nc(NCc2cccc3ccccc23)n1`, on Estrogen receptor [1], the IC50 was greater than 1 mM. In addition, the Ki at Estrogen receptor beta [2] and on Estrogen receptor [3] was greater than 1 mM in each case.

As to `CC(C)COc1cc(CCc2ccccc2)nc(OCC(C)C)n1`, the IC50 at Estrogen receptor [1] is greater than 1 mM. Besides, the Ki at Estrogen receptor beta [2] and on Estrogen receptor [3] was greater than 1 mM each time.

As to `c1ccc2c(CCc3cc(NCc4cccc5ccccc45)nc(NCc4cccc5ccccc45)n3)cccc2c1`, the IC50 at Estrogen receptor [1] is greater than 1 mM. The inhibition constant Ki at Estrogen receptor beta [2] and at Estrogen receptor [3] was greater than 1 mM each time.

On to `N=C(N)N/N=C/C1=C(Cl)c2ccccc2CC1`, for which the IC50 at Estrogen receptor [6] came to 5.5 µM.

On to `CC(C)CCc1cc(NCc2cccc3ccccc23)nc(NCc2ccccc2)n1`, for which the IC50 on Estrogen receptor [1] was greater than 1 mM. The Ki at Estrogen receptor beta [2] and at Estrogen receptor [3] was greater than 1 mM in each case.

`CC(C)CNc1nc(CCc2ccccc2)cc(CCc2ccccc2)n1`: on Estrogen receptor [1], the IC50 is greater than 1 mM. Also, the Ki on Estrogen receptor beta [2] and on Estrogen receptor [3] was greater than 1 mM throughout.

As to `CC(C)(C)OC(=O)N(Cc1cccc2ccccc12)c1cc(CCc2ccccc2)nc(NCc2cccc3ccccc23)n1`, the IC50 at Estrogen receptor [1] was greater than 1 mM. Further, the Ki on Estrogen receptor beta [2] and on Estrogen receptor [3] was greater than 1 mM in each case.

`CC(C)CNc1cc(CCc2ccccc2)nc(NCc2cccc3ccccc23)n1`: the IC50 on Estrogen receptor [1] is greater than 1 mM. The Ki on Estrogen receptor beta [2] and on Estrogen receptor [3] was greater than 1 mM throughout.

`c1ccc(COc2cc(OCc3ccccc3)nc(OCc3ccccc3)n2)cc1`: at Estrogen receptor [1], the IC50 was greater than 1 mM. The Ki on Estrogen receptor beta [2] and on Estrogen receptor [3] was greater than 1 mM throughout.

Consider `c1ccc(CSc2cc(SCc3ccccc3)nc(SCc3ccccc3)n2)cc1`, for which, on Estrogen receptor [1], the IC50 was greater than 1 mM. For the same compound, the Ki on Estrogen receptor beta [2] and on Estrogen receptor [3] was greater than 1 mM in each case.

Regarding `CC(C)COc1cc(/C=C/c2ccccc2)nc(OCC(C)C)n1`, the IC50 at Estrogen receptor [1] is greater than 1 mM. The Ki on Estrogen receptor beta [2] and on Estrogen receptor [3] was greater than 1 mM throughout.

In the case of `CC(C)CNc1nc(CCc2cccc3ccccc23)cc(N(CC(C)C)C(=O)OC(C)(C)C)n1`, at Estrogen receptor [1], the IC50 is greater than 1 mM. Also, the Ki on Estrogen receptor beta [2] and on Estrogen receptor [3] was greater than 1 mM throughout.

In the case of `c1ccc(CCc2cc(NCc3ccccc3)nc(NCc3ccccc3)n2)cc1`, the IC50 on Estrogen receptor [1] is greater than 1 mM. Further, the Ki on Estrogen receptor beta [2] was greater than 1 mM; on Estrogen receptor [7] it was 49 µM; at Estrogen receptor [3], greater than 1 mM.

Turning to `CC(C)CCc1cc(NCC(C)C)nc(NCc2ccccc2)n1`, the result in series [5] was Active. At Estrogen receptor [1], the IC50 was 0.0018 mM. In addition, the values for the Ki at Estrogen receptor beta [2] and on Estrogen receptor [3] were greater than 1 mM and 0.0079 mM, respectively.

Turning to `CC(C)CNc1cc(NCc2ccccc2)nc(NCC(C)C)n1`, the IC50 was 0.0095 mM on Estrogen receptor [1] and greater than 1 mM at Estrogen receptor beta [4]. In addition, on Estrogen receptor beta [2], the Ki was greater than 1 mM.
